One test relates to HeLa. Nature of the test: Cytotoxicity against human HeLa cells measured on day 4 by CCK8 assay. Format: functional, cell-based. The conditions noted are these: 96 h. A digest of the protocol:
(§1)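 Cells seeded at […], grown overnight in medium with 10% FBS at 37 °C under 5% CO2. On day 2 they were serum-starved 4 h, then exposed to graded compound concentrations. On day 4 CCK-8 was added for a further 4 h and absorbance read at 450 nm. IC50 came from a four-parameter logistic fit, mean ± SD of three experiments in triplicate.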

The test system of a further test is HCT-15. Kind of test: Cytotoxicity against human HCT15 cells measured on day 4 by CCK8 assay. The format is functional, cell-based. The conditions noted are these: HCT-15, 96 h. The procedure, abridged:
as §1

For the next test, the system named is T47D. Kind of test: Cytotoxicity against human T47D cells measured on day 4 by CCK8 assay. The conditions noted are these: 96 h. Format: functional, cell-based. A digest of the protocol:
as §1

The test system of the next test is DU-145. Nature of the test: Cytotoxicity against human DU145 cells measured on day 4 by CCK8 assay. Format: functional, cell-based. The conditions noted are these: DU-145, 96 h. The procedure, abridged:
as §1

Test [1] addresses T1, DNA topoisomerase 1 (Homo sapiens) (UniProt P11387).
T1 sequence (whole entry): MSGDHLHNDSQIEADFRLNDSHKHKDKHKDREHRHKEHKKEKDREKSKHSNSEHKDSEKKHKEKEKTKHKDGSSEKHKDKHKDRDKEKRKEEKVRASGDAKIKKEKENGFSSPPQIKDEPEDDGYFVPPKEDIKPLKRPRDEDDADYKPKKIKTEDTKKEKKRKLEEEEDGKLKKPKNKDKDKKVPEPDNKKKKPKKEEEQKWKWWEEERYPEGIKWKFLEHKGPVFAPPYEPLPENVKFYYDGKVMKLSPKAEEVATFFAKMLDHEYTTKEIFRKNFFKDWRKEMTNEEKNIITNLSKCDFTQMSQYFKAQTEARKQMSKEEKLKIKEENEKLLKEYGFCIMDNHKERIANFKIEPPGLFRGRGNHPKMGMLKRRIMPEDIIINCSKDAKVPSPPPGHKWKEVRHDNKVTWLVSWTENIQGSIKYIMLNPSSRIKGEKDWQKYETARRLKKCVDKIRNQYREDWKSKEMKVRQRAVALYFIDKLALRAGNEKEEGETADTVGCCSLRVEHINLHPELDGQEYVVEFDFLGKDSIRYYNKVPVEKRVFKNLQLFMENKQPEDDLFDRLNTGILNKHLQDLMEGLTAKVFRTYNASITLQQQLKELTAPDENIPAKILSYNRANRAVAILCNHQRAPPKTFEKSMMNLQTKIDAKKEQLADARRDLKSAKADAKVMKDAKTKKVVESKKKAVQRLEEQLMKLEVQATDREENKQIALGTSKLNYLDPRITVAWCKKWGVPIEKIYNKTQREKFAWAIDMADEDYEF
Nature of the test: Inhibition of recombinant human DNA topoisomerase-1 assessed as relaxation of supercoiled DNA pBR322 at 100 uM after 30 mins by agarose gel electrophoresis relative to control. The procedure, abridged:
(§2)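 Relaxation assay with 100 ng pBR322 plasmid DNA and 1 unit recombinant human topo I. Buffer was 10 mM Tris–HCl pH 7.9, 150 mM NaCl, 0.1% BSA, 1 mM spermidine and 5% glycerol, incubated 37 °C for 30 min with or without compound. Products were run on a 1% agarose gel in TAE at 15 V for 7 h and stained with ethidium bromide (0.5 µg/mL) for 30 min.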

Test [2] concerns the target DNA topoisomerase 2-alpha (Homo sapiens) (UniProt P11388). Nature of the test: Inhibition of recombinant human DNA topoisomerase-2alpha using supercoiled pBR322 plasmid DNA as substrate at 20 uM after 30 mins by agarose gel electrophoresis relative to control. A digest of the protocol: (§3)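 200 ng supercoiled pBR322 with 1 unit human topo II, incubated 30 min at 30 °C with or without compound in 10 mM Tris–HCl pH 7.9, 50 mM NaCl, 5 mM MgCl2, 1 mM EDTA, 1 mM ATP and 15 µg/mL BSA. Reaction was stopped with 7 mM EDTA and run on 1% agarose in TAE at 25 V. Gel was stained with ethidium bromide, visualized under UV, and supercoiled DNA quantitated densitometrically.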

For test [3] the target is unchanged. Kind of test: Inhibition of recombinant human DNA topoisomerase-2alpha using supercoiled pBR322 plasmid DNA as substrate at 100 uM after 30 mins by agarose gel electrophoresis relative to control. A digest of the protocol:
as §3

Test [4] deals with T1, DNA topoisomerase 1 (Homo sapiens). Kind of test: Inhibition of recombinant human DNA topoisomerase-1 assessed as relaxation of supercoiled DNA pBR322 at 20 uM after 30 mins by agarose gel electrophoresis relative to control. The procedure, abridged: as §2

Chain of DNA topoisomerase 2-alpha (Homo sapiens) (P11388 whole entry): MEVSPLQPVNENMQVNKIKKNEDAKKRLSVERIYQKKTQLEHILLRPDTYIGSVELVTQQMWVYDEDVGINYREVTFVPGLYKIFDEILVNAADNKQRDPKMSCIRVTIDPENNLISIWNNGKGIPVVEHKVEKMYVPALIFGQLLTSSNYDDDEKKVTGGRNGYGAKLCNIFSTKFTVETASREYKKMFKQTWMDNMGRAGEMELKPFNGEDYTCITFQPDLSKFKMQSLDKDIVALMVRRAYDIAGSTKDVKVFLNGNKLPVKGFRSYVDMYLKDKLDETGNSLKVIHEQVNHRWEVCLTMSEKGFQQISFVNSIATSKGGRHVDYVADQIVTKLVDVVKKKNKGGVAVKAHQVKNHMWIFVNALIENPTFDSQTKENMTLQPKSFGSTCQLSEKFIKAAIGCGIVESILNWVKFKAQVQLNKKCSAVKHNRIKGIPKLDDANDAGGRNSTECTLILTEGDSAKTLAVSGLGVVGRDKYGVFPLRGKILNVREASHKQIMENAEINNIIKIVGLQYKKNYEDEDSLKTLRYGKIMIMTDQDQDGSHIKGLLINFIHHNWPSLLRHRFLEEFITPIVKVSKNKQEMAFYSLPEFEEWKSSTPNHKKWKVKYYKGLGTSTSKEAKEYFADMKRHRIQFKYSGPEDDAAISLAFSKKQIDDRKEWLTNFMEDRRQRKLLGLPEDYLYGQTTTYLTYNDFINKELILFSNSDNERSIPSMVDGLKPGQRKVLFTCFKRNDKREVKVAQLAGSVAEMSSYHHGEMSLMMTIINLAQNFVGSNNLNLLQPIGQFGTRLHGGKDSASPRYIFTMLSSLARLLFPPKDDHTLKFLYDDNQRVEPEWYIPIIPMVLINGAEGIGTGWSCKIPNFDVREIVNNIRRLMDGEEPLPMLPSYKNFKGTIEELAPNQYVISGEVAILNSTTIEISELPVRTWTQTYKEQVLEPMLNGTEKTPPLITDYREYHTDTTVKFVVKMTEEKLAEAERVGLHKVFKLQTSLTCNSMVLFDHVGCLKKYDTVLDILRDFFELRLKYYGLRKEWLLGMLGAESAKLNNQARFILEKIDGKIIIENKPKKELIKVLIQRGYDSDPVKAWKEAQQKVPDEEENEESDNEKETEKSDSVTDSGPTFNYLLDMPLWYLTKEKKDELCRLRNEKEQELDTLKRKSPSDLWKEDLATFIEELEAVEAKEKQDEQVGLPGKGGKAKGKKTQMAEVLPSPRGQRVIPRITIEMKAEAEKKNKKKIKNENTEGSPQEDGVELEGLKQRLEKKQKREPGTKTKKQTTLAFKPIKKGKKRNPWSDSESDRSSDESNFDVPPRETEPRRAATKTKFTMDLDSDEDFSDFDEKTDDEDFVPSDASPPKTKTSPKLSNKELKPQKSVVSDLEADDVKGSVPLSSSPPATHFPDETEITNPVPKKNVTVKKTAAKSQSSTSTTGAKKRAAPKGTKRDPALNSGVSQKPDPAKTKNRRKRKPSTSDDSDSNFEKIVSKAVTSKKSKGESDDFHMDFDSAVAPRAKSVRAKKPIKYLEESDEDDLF

As to `COc1cccc2c1C(=O)c1c(O)c3c(c(O)c1C2=O)C[C@@](O)(C(=O)CO)C[C@@H]3O[C@H]1C[C@H](N)[C@H](O)[C@H](C)O1` [DOXORUBICIN], the IC50 in the test on HeLa came to 0.88 µM; with HCT-15 it was 1.23 µM; in the test on T47D, 1.34 µM.

On to `Oc1cccc(-c2cc(-c3cccs3)cc(-c3cccc(O)c3)n2)c1`, for which the IC50 in the test with DU-145 worked out at 1.63 µM; with HeLa it was 1.69 µM; in the test with HCT-15, 3.48 µM; in the test with T47D it was 0.77 µM. For the same compound, the inhibition in test [1] turned out to be 91.7%; in test [2] it was 22.3%; in test [3], 78.3%; in test [4] it was 0%.

As to `Oc1ccccc1-c1cc(-c2cccnc2)cc(-c2ccccc2O)n1`, the IC50 in the test with DU-145, in the test with HeLa, in the test with HCT-15 and in the test with T47D was above 50 µM in each case. The inhibition in test [1] is 66.4%; in test [3] it was 5.2%; in test [4], 0%.

Regarding `Oc1ccc(-c2cc(-c3ccccn3)cc(-c3ccccc3O)n2)cc1`, the IC50 with DU-145 was 25.4 µM; with HeLa, above 50 µM; with HCT-15 it was above 50 µM; in the test on T47D it was above 50 µM. Moreover, the inhibition in test [1] was found to be 0.2%; in test [3], 7.8%.

As for `Oc1ccc(-c2cc(-c3cccnc3)cc(-c3ccccc3O)n2)cc1`, the IC50 with DU-145, with HeLa, with HCT-15 and in the test with T47D was above 50 µM each time. The figures for the inhibition in test [1], in test [3] and in test [4] were 1.5%, 8.3% and 0%, respectively.

For `Oc1ccccc1-c1cc(-c2cccs2)cc(-c2ccccc2O)n1`, the IC50 in the test on DU-145, in the test with HeLa, with HCT-15 and with T47D was above 50 µM throughout. The inhibition was found to be 77.2% in test [1], 10.8% in test [2], 55.9% in test [3] and 0.2% in test [4].

On to `Oc1ccc(-c2cc(-c3ccsc3)cc(-c3ccccc3O)n2)cc1`, for which the IC50 in the test on DU-145, in the test with HeLa, with HCT-15 and with T47D was above 50 µM each time. Also, the inhibition in test [1] worked out at 13.8%; in test [2], 9.7%; in test [3] it was 80.6%.

Regarding `Oc1ccc(-c2cc(-c3ccsc3)cc(-c3cccc(O)c3)n2)cc1`, the IC50 in the test on DU-145 turned out to be 2.23 µM; with HeLa, 2.58 µM; in the test with HCT-15, 1.18 µM; in the test on T47D, 0.76 µM. For the same compound, the inhibition in test [1] was 17.1%; in test [2] it was 44.7%; in test [3] it was 91.5%.

Regarding `Oc1cccc(-c2cc(-c3ccsc3)cc(-c3ccccc3O)n2)c1`, the IC50 with DU-145, in the test with HeLa, in the test with HCT-15 and with T47D was above 50 µM each time. For the same compound, the inhibition came to 10.2% in test [1], 11% in test [2] and 78.2% in test [3].

`Oc1ccc(-c2cc(-c3cccnc3)cc(-c3cccc(O)c3)n2)cc1`: the IC50 in the test on DU-145 is 6.39 µM; in the test with HeLa, above 50 µM; in the test on HCT-15, above 50 µM; with T47D it was above 50 µM. Moreover, the results for the inhibition in test [1], in test [3] and in test [4] were 5.9%, 14.8% and 2.8%, respectively.

On to `Oc1ccccc1-c1cc(-c2ccsc2)cc(-c2ccccc2O)n1`, for which the IC50 in the test with DU-145, in the test with HeLa, in the test on HCT-15 and in the test with T47D was above 50 µM in each case. Moreover, the results for the inhibition in test [1], in test [2] and in test [3] were 0%, 4.7% and 84.5%, respectively.

Turning to `Oc1cccc(-c2cc(-c3ccccn3)cc(-c3cccc(O)c3)n2)c1`, the IC50 turned out to be 3.61 µM in the test on DU-145, 6.5 µM in the test on HeLa, 3.51 µM in the test with HCT-15 and 1.41 µM in the test on T47D. In addition, the values for the inhibition in test [1], in test [2] and in test [3] were 8.3%, 4.3% and 52.2%, respectively.

As to `COc1cc([C@@H]2c3cc4c(cc3[C@@H](O[C@@H]3O[C@@H]5CO[C@@H](C)O[C@H]5[C@H](O)[C@H]3O)[C@H]3COC(=O)[C@H]23)OCO4)cc(OC)c1O` [ETOPOSIDE], the IC50 in the test on DU-145 was determined as 2.09 µM; in the test with HeLa, 7.32 µM; in the test on HCT-15, 18.9 µM; in the test with T47D it was 13.7 µM.

For the compound `Oc1ccc(-c2cc(-c3ccccn3)cc(-c3ccc(O)cc3)n2)cc1`, the IC50 was above 50 µM in the test on DU-145, above 50 µM in the test with HeLa, above 50 µM in the test on HCT-15 and 1.04 µM in the test on T47D. For the same compound, the inhibition was 1.4% in test [1] and 27.4% in test [3].

In the case of `Oc1ccccc1-c1cc(-c2ccccn2)cc(-c2ccccc2O)n1`, the IC50 with DU-145, in the test on HeLa, with HCT-15 and with T47D was above 50 µM in each case. The inhibition is 0.8% in test [1], 4.3% in test [2] and 65.5% in test [3].

As for `Oc1cccc(-c2cc(-c3ccoc3)cc(-c3cccc(O)c3)n2)c1`, the IC50 with DU-145 came out at 1.65 µM; in the test on HeLa it was 4.63 µM; in the test on HCT-15, 1.02 µM; in the test with T47D it was 2.59 µM. For the same compound, the inhibition in test [1] turned out to be 44.2%; in test [3] it was 7.3%; in test [4], 2%.

For the compound `Oc1cccc(-c2cc(-c3ccoc3)cc(-c3ccccc3O)n2)c1`, the IC50 in the test with DU-145 is 2.79 µM; in the test on HeLa, above 50 µM; in the test on HCT-15, above 50 µM; in the test with T47D, above 50 µM. Besides, the inhibition came out at 29.5% in test [1], 7% in test [2] and 62.1% in test [3].

For `Oc1ccc(-c2cc(-c3ccccn3)cc(-c3cccc(O)c3)n2)cc1`, the IC50 in the test on DU-145 is 1.98 µM; in the test on HeLa, 1.93 µM; in the test with HCT-15 it was above 50 µM; in the test with T47D, 0.98 µM. Also, the inhibition amounted to 2.4% in test [1] and 11.9% in test [3].

With `CC[C@@]1(O)C(=O)OCc2c1cc1n(c2=O)Cc2cc3ccccc3nc2-1` [CAMPTOTHECIN], the IC50 with DU-145 amounted to 0.02 µM; in the test on HeLa, 0.18 µM; in the test with HCT-15, 2.82 µM; with T47D it was 1.84 µM.

As to `Oc1ccccc1-c1cc(-c2ccoc2)cc(-c2ccccc2O)n1`, the IC50 in the test with DU-145, in the test with HeLa, in the test with HCT-15 and in the test with T47D was above 50 µM in each case. The inhibition came to 1% in test [1] and 12.2% in test [3].

Take `Oc1cccc(-c2cc(-c3cccnc3)cc(-c3cccc(O)c3)n2)c1`: the IC50 in the test on DU-145, in the test on HeLa, in the test on HCT-15 and in the test with T47D was above 50 µM each time. Further, the inhibition in test [1] came to 2.1%; in test [3], 11.2%; in test [4], 1.9%.

Regarding `Oc1ccc(-c2cc(-c3ccoc3)cc(-c3ccc(O)cc3)n2)cc1`, the IC50 in the test on DU-145 is 3.44 µM; in the test on HeLa it was 3.42 µM; in the test with HCT-15, 1.53 µM; in the test on T47D, 3.46 µM. Besides, the inhibition amounted to 74.9% in test [1], 12% in test [3] and 0% in test [4].

The IC50 is the concentration that inhibits the measured activity by half. High values mean a need for much substance, low ones inhibition by little substance. As a reminder, the inhibition is the share of the control response that was lost under treatment.

The values are drawn from ChEMBL document CHEMBL3585276, “Topoisomerase I and II inhibitory activity, cytotoxicity, and structure-activity relationship study of dihydroxylated 2,6-diphenyl-4-aryl pyridines” (Bioorg Med Chem, 2015).
